Data published in ChEMBL document CHEMBL1135813, “Orally-effective, long-acting sorbitol dehydrogenase inhibitors: synthesis, structure-activity relationships, and in vivo evaluations of novel heterocycle-substituted piperazino-pyrimidines” (J Med Chem, 2002).

Tests used:
[1] = molecular target: T1, Sorbitol dehydrogenase (Homo sapiens, UniProt Q00796)
T1 sequence (Q00796 whole entry): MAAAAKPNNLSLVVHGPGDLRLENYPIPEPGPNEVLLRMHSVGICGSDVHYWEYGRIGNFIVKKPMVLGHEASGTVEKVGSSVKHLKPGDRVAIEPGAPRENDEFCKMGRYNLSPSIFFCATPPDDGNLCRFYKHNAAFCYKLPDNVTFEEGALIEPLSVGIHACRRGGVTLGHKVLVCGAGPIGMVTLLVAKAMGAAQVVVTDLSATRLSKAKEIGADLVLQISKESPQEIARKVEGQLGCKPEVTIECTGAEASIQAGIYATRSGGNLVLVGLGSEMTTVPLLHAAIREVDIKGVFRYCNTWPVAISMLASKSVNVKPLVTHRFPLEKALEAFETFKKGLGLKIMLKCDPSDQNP

[2] = organism: Rattus norvegicus; assay: Concentration required for 50% prevention of sciatic nerve fructose accumulation using acute model in streptozocin (STZ)-induced diabetic rats; assay type: functional
In short: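 STZ diabetes was induced in male CD Sprague-Dawley rats (175-225 g) with 85 mg/kg iv (citrate, pH 4.5). Oral gavage doses were given 4, 7 and 24 h after STZ, and rats were killed at 28 h. Left sciatic nerve was extracted in 6% perchloric acid and neutralized. Fructose was assayed with FDH/resazurin for 60 min at room temperature (fluorescence). ED50 is expressed as total mg/kg/day.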

[3] = test system: Rattus norvegicus; assay: Concentration required for 50% ability to normalize elevated sciatic nerve fructose in reversal protocol using chronic model in streptozocin (STZ)-induced diabetic rats (in vivo); assay type: functional; settings: in the assay text read “90% ability” for “50% ability”
In short: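 Diabetes was induced in male CD Sprague-Dawley rats (175-225 g) with STZ (85 mg/kg in 0.01 M citrate, pH 4.5) by tail vein. Oral gavage was given once daily from day 8 for 5 days. Rats were killed 4 h after the last dose (day 12). Left sciatic nerve fructose was measured in perchloric acid extract by FDH/resazurin fluorescence (ex 560, em 580 nm) against standards.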

Structure (SMILES)	IC50 [1] [nM]	ED50 [2] [mg/kg/day]	ED90 [3] [mg/kg/day]
C[C@@H](O)c1nccc(N2CCN(c3nc4ncccc4o3)CC2)n1	170	–	–
C[C@@H](O)c1nccc(N2CCN(c3nc(C(F)(F)F)cc(C(F)(F)F)n3)CC2)n1	190	–	–
OCc1nccc(N2CCN(c3nc4ccccc4o3)CC2)n1	190	–	–
Cc1cc(CO)nc(N2CCN(c3ccnc([C@@H](C)O)n3)C[C@H]2C)n1	140	–	–
C[C@@H](O)c1nccc(N2CCN(c3cnc4ccccc4n3)[C@@H](C)C2)n1	99	–	–
Cc1cc(CO)nc(N2CCN(c3ccnc([C@@H](C)O)n3)C[C@@H]2C)n1	80	–	2
Cc1cc(C)nc(N2CCN(c3ccnc(CO)n3)CC2)n1	93	–	–
Cc1cc(CO)nc(N2C[C@@H](C)N(c3ccnc([C@@H](C)O)n3)[C@@H](C)C2)n1	100	–	1
Cc1cc(CO)nc(N2CCN(c3ccnc([C@@H](C)O)n3)[C@H](C)C2)n1	170	–	–
Cc1cc(CO)nc(N2CCN(c3ccnc([C@@H](C)O)n3)[C@@H](C)C2)n1	200	–	–
OCc1nccc(N2CCN(c3ccc4ccccc4n3)CC2)n1	87	–	–
C[C@@H](O)c1nccc(N2CCN(c3cnc4cc(Cl)c(Cl)cc4n3)CC2)n1	120	–	–
Cc1cc(-c2ccccc2)nc(N2CCN(c3ccnc([C@@H](C)O)n3)CC2)n1	220	–	–
C[C@@H]1CN(c2cnc3ccccc3n2)C[C@H](C)N1c1ccnc([C@@H](C)O)n1	180	–	1
C[C@@H]1CN(c2nc3ccncc3o2)C[C@H](C)N1c1ccnc([C@@H](C)O)n1	270	–	–
Cc1cc(CO)nc(N2[C@H](C)CN(c3ccnc([C@@H](C)O)n3)C[C@@H]2C)n1	130	–	–
Cc1ccnc(N2CCN(c3ccnc([C@@H](C)O)n3)CC2)n1	110	–	–
CCc1cc(CC)nc(N2CCN(c3ccnc([C@@H](C)O)n3)CC2)n1	80	–	–
OCc1nccc(N2CCN(c3ccnc(CO)n3)CC2)n1	260	–	–
C[C@@H](O)c1nccc(N2CCN(c3nc4cnccc4o3)CC2)n1	80	–	–
OCc1nccc(N2CCN(c3noc4ccccc34)CC2)n1	120	–	–
OCc1nccc(N2CCN(c3nccc4ccccc34)CC2)n1	150	–	–
Cc1cc(N2CCN(c3ccnc(CO)n3)CC2)nc(C)n1	140	–	–
CN(C)S(=O)(=O)N1CCN(c2ccnc(CO)n2)CC1	240	–	–

Stronger by IC50 [1], values ahead:

IC50 [1] [nM]	Structure (SMILES)	ED50 [2] [mg/kg/day]	ED90 [3] [mg/kg/day]
64	OCc1nccc(N2CCN(c3nsc4ccccc34)CC2)n1	–	–
12	C[C@@H](O)c1nccc(N2CCN(c3nsc4ccccc34)CC2)n1	–	–
23	C[C@@H](O)c1nccc(N2CCN(c3nc4ccncc4o3)[C@@H](C)C2)n1	–	–
40	C[C@@H](O)c1nccc(N2CCN(c3ccnc(CCO)n3)CC2)n1	1	–
59	C[C@@H](O)c1nccc(N2CCN(c3ccnc(CCO)n3)C[C@@H]2C)n1	–	–
35	C[C@@H](O)c1nccc(N2CCN(c3nc4ccccc4o3)CC2)n1	12	–
72	CC(C)c1cc(C(C)C)nc(N2CCN(c3ccnc([C@@H](C)O)n3)CC2)n1	–	–
10	C[C@@H]1CN(c2ccnc(CCO)n2)C[C@H](C)N1c1ccnc([C@@H](C)O)n1	–	2
32	C[C@@H](O)c1nccc(N2CCN(c3nc4cccnc4o3)CC2)n1	0.5	–
67	C[C@@H](O)c1nccc(N2CCN(c3nccc(-c4ccccc4)n3)CC2)n1	–	–
23	Cc1cc(C)nc(N2CCN(c3ccnc([C@@H](C)O)n3)CC2)n1	1.3	–
8	Cc1nc2ccccc2nc1N1CCN(c2ccnc([C@@H](C)O)n2)CC1	–	–
20	Cc1cc(CO)nc(N2CCN(c3ccnc([C@@H](C)O)n3)CC2)n1	0.5	–
37	C[C@@H](O)c1nccc(N2CCN(c3noc4ccccc34)CC2)n1	–	–
34	C[C@@H](O)c1nccc(N2CCN(c3nccc4ccccc34)CC2)n1	–	–
12	C[C@@H]1CN(c2ccnc(CCO)n2)CCN1c1ccnc([C@@H](C)O)n1	–	–
24	C[C@@H](O)c1nccc(N2CCN(c3nc4ccncc4o3)CC2)n1	0.5	10
31	Cc1cc(N2CCN(c3ccnc([C@@H](C)O)n3)CC2)nc(C)n1	5	–
36	C[C@@H](O)c1nccc(N2CCN(c3cnc4ccccc4n3)CC2)n1	1	> 20
44	C[C@@H](O)c1nccc(N2CCN(c3ccc4ccccc4n3)CC2)n1	–	–
